{"data": "Measurements collected from several papers", "cell line": "786-0", "read-out": "cell growth or viability", "note": "Each line is one published result; the experiments were not run side by side."}
{"Compound": "COc1ccc(C(=O)/C=C/c2cc3c(cc2Br)OCO3)cc1S(N)(=O)=O", "test": "SRB", "setting": "10 µM", "endpoint": "inhibition", "value": "140%"}
{"Compound": "COc1cc(-c2ccc(-c3ccc(C(=N)N)nc3)s2)cc(OC)c1OC", "endpoint": "GI50", "value": "2120 nM"}
{"Compound": "COc1ccc(C(=O)/C=C/c2ccccc2Br)cc1S(N)(=O)=O", "test": "SRB", "setting": "48 h", "endpoint": "GI50", "value": "1800 nM"}
{"Compound": "COc1ccc(-c2ccc(-c3ccc(C(=N)N)nc3)s2)cc1Cl", "endpoint": "GI50", "value": "2000 nM"}
{"Compound": "S=C([S][Au-][P+](CCCCCC[P+]([Au-][S]C(=S)n1cccn1)(c1ccccc1)c1ccccc1)(c1ccccc1)c1ccccc1)n1cccn1", "endpoint": "GI50", "value": "9800 nM"}
{"Compound": "CC(=O)O[C@H]1C(=O)[C@@]2(C)[C@H]([C@H](OC(=O)c3ccccc3)[C@]3(O)C[C@H](OC(=O)[C@H](O)[C@@H](NC(=O)c4ccccc4)c4ccccc4)C(C)=C1C3(C)C)[C@]1(OC(C)=O)CO[C@@H]1C[C@@H]2O", "setting": "110 h", "endpoint": "IC50", "value": "5 nM"}
{"Compound": "COc1cccc(Oc2ccccc2NC(=O)CNC(=O)c2cccc3ccccc23)c1", "test": "SRB", "setting": "48 h", "endpoint": "GI50", "value": "490 nM"}
{"Compound": "CCCc1c(Sc2ccc(C(=O)N[C@@H](CCC(=O)O)C(=O)O)cc2)[nH]c2nc(N)nc(N)c12", "endpoint": "GI50", "value": "≤ 10 nM"}
{"Compound": "Cc1cc(C)n(C(=S)[S][Au][PH](CCCCCC[PH]([Au][S]C(=S)n2nc(C)cc2C)(c2ccccc2)c2ccccc2)(c2ccccc2)c2ccccc2)n1", "endpoint": "GI50", "value": "3100 nM"}
{"Compound": "CC1=CC(=O)C(C(C)C)=CC1=O", "test": "CCK-8", "setting": "48 h", "endpoint": "IC50", "value": "43000 nM"}
{"Compound": "CC(C)c1c(Sc2ccc(C(=O)N[C@@H](CCC(=O)O)C(=O)O)cc2)[nH]c2nc(N)nc(N)c12", "endpoint": "GI50", "value": "5580 nM"}
